Source: ChEMBL document CHEMBL4610127, “Novel Autotaxin Inhibitor for the Treatment of Idiopathic Pulmonary Fibrosis: A Clinical Candidate Discovered Using DNA-Encoded Chemistry” (J Med Chem, 2020)
Values after ≈ are worked out from the molar mass of the structure shown. Active and inactive are the calls of the source. No cut-off for these calls is given here.

Columns and labels:
[1] = Volume of distribution at steady state in rat at 1 mg/kg, iv; format: ADME, organism-based; settings: in vivo, read-out: Vdss
[2] = Cmax in dog at 1 mg/kg, po; format: ADME, organism-based, Canis lupus familiaris; parameters: dose 1 mg/kg, route oral; settings: in vivo
[3] = target: T1, Voltage-gated inwardly rectifying potassium channel KCNH2 (Homo sapiens, UniProt Q12809); test: Inhibition of human ERG by manual patch clamp assay
T1 sequence (Q12809 whole entry): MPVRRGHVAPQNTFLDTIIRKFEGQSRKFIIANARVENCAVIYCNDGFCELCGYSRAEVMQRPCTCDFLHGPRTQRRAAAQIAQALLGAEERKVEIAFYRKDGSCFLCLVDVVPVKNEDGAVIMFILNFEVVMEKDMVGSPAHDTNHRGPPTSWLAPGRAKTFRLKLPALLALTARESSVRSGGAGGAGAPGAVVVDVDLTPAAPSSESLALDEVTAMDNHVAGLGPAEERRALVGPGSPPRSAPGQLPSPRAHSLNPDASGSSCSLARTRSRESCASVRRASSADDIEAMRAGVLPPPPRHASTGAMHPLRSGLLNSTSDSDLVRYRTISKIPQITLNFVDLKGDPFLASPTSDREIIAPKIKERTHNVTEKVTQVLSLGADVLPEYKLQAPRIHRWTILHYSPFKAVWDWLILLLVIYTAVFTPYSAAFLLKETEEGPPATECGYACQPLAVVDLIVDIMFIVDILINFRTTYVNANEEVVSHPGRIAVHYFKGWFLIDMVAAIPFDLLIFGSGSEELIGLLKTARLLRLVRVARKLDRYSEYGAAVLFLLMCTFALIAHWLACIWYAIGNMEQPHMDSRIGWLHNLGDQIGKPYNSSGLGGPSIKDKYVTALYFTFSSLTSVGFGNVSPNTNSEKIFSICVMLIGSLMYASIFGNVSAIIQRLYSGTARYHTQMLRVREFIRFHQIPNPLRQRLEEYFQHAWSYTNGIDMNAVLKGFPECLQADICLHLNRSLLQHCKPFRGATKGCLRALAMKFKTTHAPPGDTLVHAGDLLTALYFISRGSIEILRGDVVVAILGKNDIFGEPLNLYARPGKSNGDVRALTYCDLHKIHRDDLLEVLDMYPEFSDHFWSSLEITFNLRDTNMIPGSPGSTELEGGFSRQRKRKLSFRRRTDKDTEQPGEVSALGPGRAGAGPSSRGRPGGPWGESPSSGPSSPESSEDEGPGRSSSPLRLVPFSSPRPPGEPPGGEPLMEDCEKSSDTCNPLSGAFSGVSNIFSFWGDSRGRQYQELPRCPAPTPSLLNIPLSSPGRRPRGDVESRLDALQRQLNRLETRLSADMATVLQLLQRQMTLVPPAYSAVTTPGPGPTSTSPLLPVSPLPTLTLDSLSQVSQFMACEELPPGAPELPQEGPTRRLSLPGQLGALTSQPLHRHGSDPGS

[4] = Cmax in mouse at 10 mg/kg, po; format: ADME, organism-based; parameters: dose 10 mg/kg, route oral; settings: in vivo
[5] = Half life in rat liver microsomes; format: ADME, Microsome
[6] = Oral bioavailability in rat at 5 mg/kg; format: ADME, organism-based; settings: in vivo
[7] = Half life in dog at 1 mg/kg, po; format: ADME, organism-based, Canis lupus familiaris; settings: in vivo
Mus musculus [8] = test: Anti-fibrotic activity in C57BL/6 mouse model of bleomycin-induced lung fibrosis assessed as reduction in hydroxyproline levels at 100 to 300 mg/kg, po BID dosed until day 21 starting one day prior to bleomycin treatment; format: functional, organism-based
Procedure, shortened: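 Mice given oral BID doses (30, 100 or 300 mg/kg) starting one day before bleomycin. Killed 21 days after bleomycin; lung fibrosis scored by hydroxyproline in one group. GLPG1690 at 30 and 100 mg/kg BID as control. Hydroxyproline plotted per mouse; medians and p-values against bleomycin + vehicle.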

[9] = Protein binding in rat plasma; format: ADME, cell-free; settings: read-out: PPB (converted)
Autotaxin [10] = target: T2, Autotaxin (Homo sapiens, UniProt Q13822); test: Inhibition of autotaxin in human plasma assessed as reduction in LPA (18:2) production incubated for 2 hrs LC-MS-/MS analysis; format: cell-free
[11] = AUClast in mouse at 10 mg/kg, po; format: ADME, organism-based; parameters: dose 10 mg/kg, time 0 - last, route oral; settings: in vivo
Mus musculus [12] = test: Anti-fibrotic activity in C57BL/6 mouse model of bleomycin-induced lung fibrosis assessed as reduction in lung fibrosis levels at 30 to 300 mg/kg, po BID for 21 days dosed 7 days after bleomycin treatment by trichrome staining based assay; format: functional, organism-based
Procedure, shortened: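 Therapeutic mode: oral BID dosing (30, 100, 300 mg/kg) began seven days after bleomycin. Mice killed 21 days after bleomycin; fibrosis quantitated by trichrome staining of lung tissue in a separate group from the hydroxyproline group. GLPG1690 at 30 and 100 mg/kg BID as control.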

[13] = Volume of distribution at steady state in dog at 1 mg/kg, iv; format: ADME, organism-based, Canis lupus familiaris; settings: in vivo, read-out: Vdss
[14] = AUClast in rat at 5 mg/kg, po; format: ADME, organism-based; parameters: dose 5 mg/kg, route oral, time 0 - last; settings: in vivo
Mus musculus [15] = test: Anti-fibrotic activity in C57BL/6 mouse model of bleomycin-induced lung fibrosis assessed as reduction in hydroxyproline levels at 100 to 300 mg/kg, po BID for 21 days dosed 7 days after bleomycin treatment; format: functional, organism-based
Procedure, shortened: (§1)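 Mice given oral BID doses (30, 100 or 300 mg/kg) starting seven days after bleomycin. Killed 21 days after bleomycin; lung fibrosis scored by hydroxyproline in one group. GLPG1690 at 30 and 100 mg/kg BID as control. Medians and p-values against bleomycin + vehicle.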

[16] = target: Lysophosphatidic acid receptor 1 (Homo sapiens, UniProt Q92633); test: Inhibition of LPAR1 (unknown origin)
Chain of Lysophosphatidic acid receptor 1 (Q92633 whole entry): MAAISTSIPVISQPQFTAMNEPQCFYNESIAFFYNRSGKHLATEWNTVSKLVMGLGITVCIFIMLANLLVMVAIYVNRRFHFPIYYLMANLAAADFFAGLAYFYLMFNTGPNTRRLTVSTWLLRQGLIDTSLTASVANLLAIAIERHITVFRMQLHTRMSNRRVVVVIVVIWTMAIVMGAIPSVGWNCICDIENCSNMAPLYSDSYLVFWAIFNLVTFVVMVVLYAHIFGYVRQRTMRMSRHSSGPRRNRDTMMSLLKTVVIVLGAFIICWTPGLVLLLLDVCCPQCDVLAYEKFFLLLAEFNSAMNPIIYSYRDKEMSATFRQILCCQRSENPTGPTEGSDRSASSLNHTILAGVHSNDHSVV

[17] = Clearance in mouse at 1 mg/kg, iv; format: ADME, organism-based; settings: in vivo
[18] = Volume of distribution at steady state in mouse at 1 mg/kg, iv; format: ADME, organism-based; settings: in vivo, read-out: Vdss
[19] = target: T3, Lysophosphatidic acid receptor 3 (Homo sapiens, UniProt Q9UBY5); test: Inhibition of LPAR3 (unknown origin)
T3 sequence (Q9UBY5 whole entry): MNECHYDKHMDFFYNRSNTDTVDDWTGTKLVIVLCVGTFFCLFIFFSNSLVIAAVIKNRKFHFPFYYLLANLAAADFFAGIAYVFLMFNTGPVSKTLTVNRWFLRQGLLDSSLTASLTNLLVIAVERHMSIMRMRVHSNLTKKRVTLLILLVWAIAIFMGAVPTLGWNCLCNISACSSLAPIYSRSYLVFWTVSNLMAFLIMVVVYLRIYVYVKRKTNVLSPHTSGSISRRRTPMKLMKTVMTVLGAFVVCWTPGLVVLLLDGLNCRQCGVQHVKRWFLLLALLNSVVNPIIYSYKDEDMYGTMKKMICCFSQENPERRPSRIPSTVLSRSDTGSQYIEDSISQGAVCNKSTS

[20] = Clearance in rat at 1 mg/kg, iv; format: ADME, organism-based; settings: in vivo
[21] = target: T1, Voltage-gated inwardly rectifying potassium channel KCNH2; test: Inhibition of human ERG by GLP based assay
Autotaxin [22] = target: T2, Autotaxin; test: Inhibition of C-terminal FLAG-tagged human autotaxin expressed in Freestyle 293 cells assessed as reduction in choline release from LPC 16:0 pre-incubated for 10 mins before LPC addition and measured after 1 hr by choline oxidase/HRP coupled assay; format: cell-based
[23] = Half life in mouse at 1 mg/kg, iv; format: ADME, organism-based; settings: in vivo
[24] = target: T4, Ectonucleotide pyrophosphatase/phosphodiesterase family member 1 (Homo sapiens, UniProt P22413); test: Inhibition of ENPP1 (unknown origin)
T4 sequence (P22413 whole entry): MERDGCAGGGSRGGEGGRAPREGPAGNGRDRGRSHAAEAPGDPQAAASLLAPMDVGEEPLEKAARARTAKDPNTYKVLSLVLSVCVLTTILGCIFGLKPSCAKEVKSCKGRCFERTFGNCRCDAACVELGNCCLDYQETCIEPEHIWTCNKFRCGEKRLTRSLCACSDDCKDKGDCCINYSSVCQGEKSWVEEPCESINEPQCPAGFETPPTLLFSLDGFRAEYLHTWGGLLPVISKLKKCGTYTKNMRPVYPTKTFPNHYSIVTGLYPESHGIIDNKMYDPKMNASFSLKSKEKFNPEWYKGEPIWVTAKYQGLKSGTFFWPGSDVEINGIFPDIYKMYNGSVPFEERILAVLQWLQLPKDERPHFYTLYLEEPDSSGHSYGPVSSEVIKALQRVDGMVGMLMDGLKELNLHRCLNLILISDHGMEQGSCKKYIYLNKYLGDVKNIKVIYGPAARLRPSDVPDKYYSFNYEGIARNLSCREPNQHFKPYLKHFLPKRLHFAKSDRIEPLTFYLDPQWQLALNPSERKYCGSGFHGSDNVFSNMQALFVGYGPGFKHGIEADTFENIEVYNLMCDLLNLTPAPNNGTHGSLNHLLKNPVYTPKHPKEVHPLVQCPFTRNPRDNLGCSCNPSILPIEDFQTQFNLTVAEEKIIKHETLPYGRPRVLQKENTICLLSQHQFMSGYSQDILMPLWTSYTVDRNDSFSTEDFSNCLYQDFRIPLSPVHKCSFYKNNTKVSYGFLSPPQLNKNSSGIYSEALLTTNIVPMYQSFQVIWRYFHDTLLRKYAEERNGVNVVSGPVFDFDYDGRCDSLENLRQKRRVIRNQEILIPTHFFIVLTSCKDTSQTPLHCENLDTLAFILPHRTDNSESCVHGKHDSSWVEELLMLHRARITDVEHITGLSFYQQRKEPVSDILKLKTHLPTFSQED

[25] = Thermodynamic solubility in pH 7.4 buffer; format: physicochemical; settings: read-out: Therm_solubility
[26] = Half life in rat at 5 mg/kg, po; format: ADME, organism-based; settings: in vivo
[27] = Half life in rat at 1 mg/kg, iv; format: ADME, organism-based; settings: in vivo
Mus musculus [28] = test: Anti-fibrotic activity in C57BL/6 mouse model of bleomycin-induced lung fibrosis assessed as reduction in hydroxyproline levels at 30 mg/kg, po BID for 21 days dosed 7 days after bleomycin treatment; format: functional, organism-based; procedure, shortened: as §1

With `CC(C)[C@@H](NC(=O)c1cc(C(F)(F)F)ccc1F)C(=O)N1CCC2(CC1)C(=O)N(C)C(=O)N2c1ccc2[nH]ncc2c1` the Vd [1] was 1.98 L/kg, the Cmax [2] was 0.374 µg/mL and the IC50 [3] was over 50 µM. For the same compound, the Cmax [4] was 0.744 µg/mL, the half-life [5] was 4.62 h and the bioavailability [6] was 24%. The half-life [7] was 4.2 h, the Activity (Mus musculus [8]) was “Active” and the fraction unbound [9] was 0.273. For the same compound, the IC50 (Autotaxin [10]) was 0.014 µM, the AUC(0-t) [11] was 2.59 µg·h/mL and the Activity (Mus musculus [12]) was “Dose-dependent effect”. The Vd [13] was 0.655 L/kg, the AUC(0-t) [14] was 0.518 µg·h/mL and the Activity (Mus musculus [15]) was “Active”. It also gave an IC50 [16] of over 10 µM, a clearance [17] of 3.24 L/h/kg and a Vd [18] of 1.38 L/kg. It also gave an IC50 [19] of over 10 µM, a clearance [20] of 2.16 L/h/kg and an IC50 [21] of over 50 µM. For the same compound, the IC50 (Autotaxin [22]) was 0.055 µM, the half-life [23] was 0.57 h and the IC50 [24] was over 10 µM. For the same compound, the solubility thermodynamic [25] was 452 µM (≈ 266 µg/mL), the half-life [26] was 1.8 h and the half-life [27] was 1.5 h. The Activity (Mus musculus [28]) was “inactive”.
